Experimental data published in ChEMBL document CHEMBL4627283, “Discovery and optimization of 4-oxo-2-thioxo-thiazolidinones as NOD-like receptor (NLR) family, pyrin domain-containing protein 3 (NLRP3) inhibitors” (Bioorg Med Chem Lett, 2020).

Legend:
[1] = target: T1, NACHT, LRR and PYD domains-containing protein 3 (Homo sapiens, UniProt Q96P20); test: Inhibition of NLRP3 inflammasome (unknown origin) activation in LPS-primed bone marrow derived macrophage cells at 10 uM in presence of mono sodium urate relative to control
T1 sequence (Q96P20 whole entry, the tested form may be a part): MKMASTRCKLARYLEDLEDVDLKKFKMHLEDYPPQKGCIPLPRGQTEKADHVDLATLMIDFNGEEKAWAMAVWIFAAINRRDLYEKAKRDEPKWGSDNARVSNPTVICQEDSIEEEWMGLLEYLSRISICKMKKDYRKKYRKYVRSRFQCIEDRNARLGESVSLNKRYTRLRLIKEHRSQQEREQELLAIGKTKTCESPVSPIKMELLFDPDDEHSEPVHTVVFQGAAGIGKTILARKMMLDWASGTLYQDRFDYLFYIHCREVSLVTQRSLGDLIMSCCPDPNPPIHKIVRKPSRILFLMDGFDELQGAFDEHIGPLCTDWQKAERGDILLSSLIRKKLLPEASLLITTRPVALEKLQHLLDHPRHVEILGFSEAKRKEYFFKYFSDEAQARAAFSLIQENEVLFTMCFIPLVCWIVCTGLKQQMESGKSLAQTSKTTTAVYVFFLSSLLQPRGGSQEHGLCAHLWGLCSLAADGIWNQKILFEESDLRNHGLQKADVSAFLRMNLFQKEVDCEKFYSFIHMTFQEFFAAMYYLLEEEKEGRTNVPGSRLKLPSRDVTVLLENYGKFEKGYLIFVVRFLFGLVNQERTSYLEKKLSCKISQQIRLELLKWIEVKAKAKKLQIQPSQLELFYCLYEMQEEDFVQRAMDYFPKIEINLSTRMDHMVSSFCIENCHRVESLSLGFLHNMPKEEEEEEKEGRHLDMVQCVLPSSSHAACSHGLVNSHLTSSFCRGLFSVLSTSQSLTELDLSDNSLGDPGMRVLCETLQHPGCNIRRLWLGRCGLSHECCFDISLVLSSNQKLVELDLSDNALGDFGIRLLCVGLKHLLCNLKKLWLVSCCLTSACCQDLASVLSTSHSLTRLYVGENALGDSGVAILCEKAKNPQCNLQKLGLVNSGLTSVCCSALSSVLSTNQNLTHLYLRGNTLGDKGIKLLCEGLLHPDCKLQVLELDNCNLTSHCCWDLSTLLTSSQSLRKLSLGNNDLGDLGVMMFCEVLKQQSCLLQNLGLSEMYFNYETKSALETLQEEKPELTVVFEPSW

[2] = target: Cystic fibrosis transmembrane conductance regulator (Homo sapiens) (UniProt P13569); test: Inhibition of CFTR in human HT-29 cells assessed as effect on intracellular chloride efflux at 20 uM relative to control; type: cell-based
Chain of Cystic fibrosis transmembrane conductance regulator (Homo sapiens) (P13569 whole entry, looked up, the tested form may be a part): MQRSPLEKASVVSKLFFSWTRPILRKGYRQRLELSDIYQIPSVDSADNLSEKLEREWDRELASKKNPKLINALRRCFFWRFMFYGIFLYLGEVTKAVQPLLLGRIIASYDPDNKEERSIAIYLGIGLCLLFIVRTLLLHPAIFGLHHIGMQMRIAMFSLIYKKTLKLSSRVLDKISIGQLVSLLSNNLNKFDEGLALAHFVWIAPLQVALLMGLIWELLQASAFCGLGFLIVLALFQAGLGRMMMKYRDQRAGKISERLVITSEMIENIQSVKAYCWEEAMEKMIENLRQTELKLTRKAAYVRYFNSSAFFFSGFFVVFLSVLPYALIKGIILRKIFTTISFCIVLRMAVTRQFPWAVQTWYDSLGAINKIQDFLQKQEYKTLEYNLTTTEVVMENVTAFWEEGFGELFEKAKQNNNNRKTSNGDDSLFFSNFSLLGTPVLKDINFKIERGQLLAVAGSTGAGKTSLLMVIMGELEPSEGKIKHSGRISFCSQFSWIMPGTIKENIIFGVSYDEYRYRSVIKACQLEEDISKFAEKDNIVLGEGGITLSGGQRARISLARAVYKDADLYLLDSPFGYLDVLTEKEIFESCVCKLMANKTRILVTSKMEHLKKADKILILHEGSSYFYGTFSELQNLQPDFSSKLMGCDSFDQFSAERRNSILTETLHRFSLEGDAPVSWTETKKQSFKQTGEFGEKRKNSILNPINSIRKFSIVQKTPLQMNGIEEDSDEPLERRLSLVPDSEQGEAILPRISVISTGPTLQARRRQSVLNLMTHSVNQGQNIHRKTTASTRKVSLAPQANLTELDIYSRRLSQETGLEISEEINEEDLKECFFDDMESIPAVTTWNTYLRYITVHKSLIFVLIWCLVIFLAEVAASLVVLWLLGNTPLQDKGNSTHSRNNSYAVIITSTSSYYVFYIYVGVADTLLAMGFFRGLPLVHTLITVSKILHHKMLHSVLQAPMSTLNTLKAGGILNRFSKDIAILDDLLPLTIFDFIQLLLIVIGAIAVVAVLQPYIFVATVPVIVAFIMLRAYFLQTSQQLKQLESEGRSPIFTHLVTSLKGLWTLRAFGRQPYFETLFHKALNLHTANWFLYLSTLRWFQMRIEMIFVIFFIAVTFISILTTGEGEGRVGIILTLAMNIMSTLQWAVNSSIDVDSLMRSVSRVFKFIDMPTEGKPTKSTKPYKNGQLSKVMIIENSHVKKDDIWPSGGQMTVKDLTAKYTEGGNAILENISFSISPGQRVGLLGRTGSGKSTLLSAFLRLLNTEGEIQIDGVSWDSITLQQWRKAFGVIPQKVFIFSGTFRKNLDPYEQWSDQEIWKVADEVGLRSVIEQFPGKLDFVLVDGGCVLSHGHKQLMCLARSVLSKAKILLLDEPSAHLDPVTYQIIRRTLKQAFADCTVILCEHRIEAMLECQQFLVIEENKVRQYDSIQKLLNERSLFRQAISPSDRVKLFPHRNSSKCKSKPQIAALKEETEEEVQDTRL

[3] = target: T1, NACHT, LRR and PYD domains-containing protein 3; test: Inhibition of NLRP3 inflammasome (unknown origin) activation in LPS-primed bone marrow derived macrophage cells assessed as effect on IL-1beta production in presence of nigericin by ELISA
Summary of the method: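 BMDMs pretreated with varied doses of compound, then LPS-primed and stimulated with nigericin; IL-1β in supernatant by ELISA, normalized to DMSO-treated control; IC50 given as mean ± SD.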

[4] = Clearance in human liver microsomes in presence of NADPH; type: ADME, Microsome
Summary of the method: (§1)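 Stability in human and mouse liver microsomes incubated with an NADPH regenerating system; half-life (min) and hepatic clearance (mL/min/kg) determined.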

[5] = Half life in human liver microsomes in presence of NADPH; type: ADME, Microsome; summary of the method: as §1
[6] = target: T1, NACHT, LRR and PYD domains-containing protein 3; test: Inhibition of NLRP3 inflammasome (unknown origin) assessed as suppression of mono sodium urate-induced caspase 1 activation by immunoblot analysis
Summary of the method: (§2)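 LPS-primed BMDMs treated with graded doses of test compound, then stimulated with MSU; IL-1β and cleaved caspase-1 (p20) in culture supernatants detected by immunoblot.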

[7] = Half life in mouse liver microsomes in presence of NADPH; type: ADME, Microsome; summary of the method: as §1
[8] = target: T1, NACHT, LRR and PYD domains-containing protein 3; test: Inhibition of NLRP3 inflammasome (unknown origin) assessed as suppression of mono sodium urate-induced IL-1beta level by immunoblot analysis; summary of the method: as §2
[9] = Clearance in mouse liver microsomes in presence of NADPH; type: ADME, Microsome; summary of the method: as §1
Homo sapiens = species on record: Homo sapiens; test: Selectivity index, ratio of inhibition of NLRP3 inflammasome (unknown origin) activation in bone marrow derived macrophage cells at 10 uM to inhibition of CFTR in human HT-29 cells at 20 uM; type: cell-based
Summary of the method: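 Selectivity index: % NLRP3 inhibition in BMDMs at 10 μM divided by % CFTR inhibition in HT29 cells at 20 μM.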

SMILES | inhibition [1] | inhibition [2] | IC50 [3] | CLhep predicted [4] | half-life [5] | inhibition [6] | half-life [7] | inhibition [8] | CLhep predicted [9] | Selectivity Index (Homo sapiens)
O=C(O)c1ccc(/C=C2\SC(=S)N(Cc3cccc(OC(F)(F)F)c3)C2=O)cc1 | 29% | 12% | > 10 µM |  |  |  |  |  |  | 
CN1CCN(C(=O)c2ccc(/C=C3\SC(=S)N(Cc4cccc(C(F)(F)F)c4)C3=O)cc2)CC1 | 35% | 10% | > 10 µM |  |  |  |  |  |  | 
O=C(O)c1ccc(/C=C2\SC(=S)N(CCc3cccc(C(F)(F)F)c3)C2=O)cc1 | 74% | > 10% | 5.91 µM |  |  |  |  |  |  | 
O=C(O)c1ccc(/C=C2\SC(=S)N(c3cccc(C(F)(F)F)c3)C2=O)cc1 | 71% | 86% | 6.39 µM | 2.8 mL/min/kg | 277 min | Dose-dependent effect | 12.6 min | Dose-dependent effect | 69.8 mL/min/kg | 0.83
CN1CCN(C(=O)c2ccc(/C=C3\SC(=S)N(c4cccc(C(F)(F)F)c4)C3=O)cc2)CC1 | 81% | 77% | 2.69 µM | 15.3 mL/min/kg | 15.6 min |  | 1.7 min |  | 86.6 mL/min/kg | 1.05
C[C@]12CC[C@H]3[C@@H](CCC4=CC(=O)CC[C@@]43C)[C@@H]1CC[C@@H]2O [TESTOSTERONE] |  |  |  | 2.8 mL/min/kg | 277 min |  |  |  |  | 
O=C1S/C(=C\c2ccc(-c3nnn[nH]3)cc2)C(=O)N1Cc1cccc(C(F)(F)F)c1 | 63% | > 10% | 5.61 µM |  |  |  |  |  |  | 
O=C(O)c1ccc(/C=C2\SC(=S)N(Cc3ccc(-c4ccccc4)cc3)C2=O)cc1 | 73% | 11% | 7.63 µM |  |  |  |  |  |  | 
CN1CCN(C(=O)c2ccc(/C=C3\SC(=S)N(c4cccc(OC(F)(F)F)c4)C3=O)cc2)CC1 | 76% | 69% | 2.57 µM | 12.8 mL/min/kg | 27.1 min |  | 3.7 min |  | 83 mL/min/kg | 1.1
O=C1/C(=C/c2ccc(-c3nnn[nH]3)cc2)SC(=S)N1CCc1cccc(C(F)(F)F)c1 | 67% |  | 6.5 µM |  |  |  |  |  |  | 
O=C(c1ccc(/C=C2\SC(=S)N(c3cccc(OC(F)(F)F)c3)C2=O)cc1)N1CCOCC1 | 75% | 68% | 3.18 µM | 3.9 mL/min/kg | 187 min |  | 23.9 min |  | 58.1 mL/min/kg | 1.1
O=C(Nc1ccccc1)c1ccc(/C=C2\SC(=S)N(c3cccc(C(F)(F)F)c3)C2=O)cc1 | 32% | 27% | > 10 µM |  |  |  |  |  |  | 1.19
